In ChEMBL document CHEMBL1128341, “(+)-cis-4,5,7a,8,9,10,11,11a-octahydro-7H-10-methylindolo[1,7- bc][2,6]-naphthyridine: a 5-HT2C/2B receptor antagonist with low 5-HT2A receptor affinity” (1995):

Experiments:
[1] = system: Rattus norvegicus; experiment: Inhibition of ACTH response to MK-212 by the compound (1 mg/Kg) in rats; format: functional
Procedure, shortened: (§1)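 Male Sprague-Dawley rats (200–250 g) received compound (0, 0.1 or 1 mg/kg sc) 20 min before MK-212 sc or solvent. Rats were decapitated 30 min after MK-212, and trunk blood plasma was taken. Rat ACTH was measured by radioimmunoassay (ng/mL), as means ± SEM of eight experiments.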

[2] = system: Rattus norvegicus; experiment: Inhibition of ACTH response to MK-212 by the compound (1 mg/Kg) in rats with solvent; format: functional; procedure, shortened: as §1
[3] = system: Rattus norvegicus; experiment: Inhibition of ACTH response to MK-212 by the compound (0.1 mg/Kg) in rats; format: functional; procedure, shortened: as §1
[4] = target: T1, Alpha-2A adrenergic receptor (Bos taurus) (UniProt Q28838)
T1 sequence (whole entry): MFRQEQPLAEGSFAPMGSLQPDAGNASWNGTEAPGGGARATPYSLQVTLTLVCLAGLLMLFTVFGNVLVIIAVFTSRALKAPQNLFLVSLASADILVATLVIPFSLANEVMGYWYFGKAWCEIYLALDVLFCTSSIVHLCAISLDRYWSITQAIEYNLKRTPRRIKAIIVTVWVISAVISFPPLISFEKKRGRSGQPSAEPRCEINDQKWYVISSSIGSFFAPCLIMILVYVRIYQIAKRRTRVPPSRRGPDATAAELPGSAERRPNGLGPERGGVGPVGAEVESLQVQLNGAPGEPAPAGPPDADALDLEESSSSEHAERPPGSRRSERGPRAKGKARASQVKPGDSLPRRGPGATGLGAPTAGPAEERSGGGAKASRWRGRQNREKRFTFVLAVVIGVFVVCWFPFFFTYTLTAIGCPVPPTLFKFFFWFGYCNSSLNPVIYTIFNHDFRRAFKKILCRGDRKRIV

[5] = target: T2, 5-hydroxytryptamine receptor 1A (Homo sapiens) (UniProt P08908); conditions: Sus scrofa; Frontal cortex; Membrane
T2 sequence (whole entry): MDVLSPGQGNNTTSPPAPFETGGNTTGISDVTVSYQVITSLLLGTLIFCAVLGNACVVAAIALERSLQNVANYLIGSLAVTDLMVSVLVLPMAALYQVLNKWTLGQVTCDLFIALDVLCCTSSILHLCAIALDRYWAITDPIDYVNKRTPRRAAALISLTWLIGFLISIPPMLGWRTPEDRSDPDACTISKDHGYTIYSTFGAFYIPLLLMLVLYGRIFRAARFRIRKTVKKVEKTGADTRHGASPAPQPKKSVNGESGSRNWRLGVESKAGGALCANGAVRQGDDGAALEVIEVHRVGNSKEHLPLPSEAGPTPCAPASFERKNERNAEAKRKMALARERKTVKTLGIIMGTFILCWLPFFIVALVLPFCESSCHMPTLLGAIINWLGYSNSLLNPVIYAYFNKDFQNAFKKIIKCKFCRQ

[6] = target: T3, 5-hydroxytryptamine receptor 2C (Homo sapiens) (UniProt P28335)
T3 sequence (whole entry): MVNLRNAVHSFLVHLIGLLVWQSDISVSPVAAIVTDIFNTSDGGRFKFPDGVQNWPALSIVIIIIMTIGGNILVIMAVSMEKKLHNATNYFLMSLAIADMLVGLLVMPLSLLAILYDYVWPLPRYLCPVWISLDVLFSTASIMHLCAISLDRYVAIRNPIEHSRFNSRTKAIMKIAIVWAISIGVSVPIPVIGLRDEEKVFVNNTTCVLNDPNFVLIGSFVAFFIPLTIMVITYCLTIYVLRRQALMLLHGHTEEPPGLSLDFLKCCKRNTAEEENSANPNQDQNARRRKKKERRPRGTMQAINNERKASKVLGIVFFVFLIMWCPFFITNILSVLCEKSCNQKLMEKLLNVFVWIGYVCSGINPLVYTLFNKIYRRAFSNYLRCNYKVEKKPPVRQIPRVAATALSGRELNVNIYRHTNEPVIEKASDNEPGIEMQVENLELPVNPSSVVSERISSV

[7] = target: D(1A) dopamine receptor (Bos taurus) (UniProt Q95136); conditions: Striatum
D(1A) dopamine receptor (Bos taurus), sequence (Q95136 whole entry): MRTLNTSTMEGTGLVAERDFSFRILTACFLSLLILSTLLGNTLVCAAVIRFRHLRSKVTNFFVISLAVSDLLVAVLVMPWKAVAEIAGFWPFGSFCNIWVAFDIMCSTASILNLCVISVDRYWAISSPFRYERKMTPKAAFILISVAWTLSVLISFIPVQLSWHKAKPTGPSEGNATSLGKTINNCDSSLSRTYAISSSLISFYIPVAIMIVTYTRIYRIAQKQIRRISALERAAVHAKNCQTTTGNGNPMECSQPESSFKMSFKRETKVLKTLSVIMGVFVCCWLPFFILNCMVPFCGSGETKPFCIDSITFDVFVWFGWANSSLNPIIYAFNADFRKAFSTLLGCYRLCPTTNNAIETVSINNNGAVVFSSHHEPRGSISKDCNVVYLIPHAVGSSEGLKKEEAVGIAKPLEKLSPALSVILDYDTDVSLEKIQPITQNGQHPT

[8] = target: D(2) dopamine receptor (Bos taurus) (UniProt P20288); conditions: Striatum
D(2) dopamine receptor (Bos taurus), sequence (P20288 whole entry): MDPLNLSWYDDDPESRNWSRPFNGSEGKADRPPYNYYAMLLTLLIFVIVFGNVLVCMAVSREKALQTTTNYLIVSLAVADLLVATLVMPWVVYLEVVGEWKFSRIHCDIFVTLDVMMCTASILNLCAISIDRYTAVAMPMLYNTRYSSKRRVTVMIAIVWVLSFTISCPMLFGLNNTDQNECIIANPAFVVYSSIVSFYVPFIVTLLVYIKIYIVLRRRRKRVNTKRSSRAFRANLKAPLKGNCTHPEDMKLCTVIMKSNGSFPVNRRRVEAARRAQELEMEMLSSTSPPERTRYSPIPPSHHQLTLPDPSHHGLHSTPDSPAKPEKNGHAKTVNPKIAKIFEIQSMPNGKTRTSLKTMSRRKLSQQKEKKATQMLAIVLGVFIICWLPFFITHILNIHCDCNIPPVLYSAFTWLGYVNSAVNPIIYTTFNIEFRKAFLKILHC

[9] = target: 5-hydroxytryptamine receptor 1B (Rattus norvegicus) (UniProt P28564)
5-hydroxytryptamine receptor 1B (Rattus norvegicus), sequence (P28564 whole entry): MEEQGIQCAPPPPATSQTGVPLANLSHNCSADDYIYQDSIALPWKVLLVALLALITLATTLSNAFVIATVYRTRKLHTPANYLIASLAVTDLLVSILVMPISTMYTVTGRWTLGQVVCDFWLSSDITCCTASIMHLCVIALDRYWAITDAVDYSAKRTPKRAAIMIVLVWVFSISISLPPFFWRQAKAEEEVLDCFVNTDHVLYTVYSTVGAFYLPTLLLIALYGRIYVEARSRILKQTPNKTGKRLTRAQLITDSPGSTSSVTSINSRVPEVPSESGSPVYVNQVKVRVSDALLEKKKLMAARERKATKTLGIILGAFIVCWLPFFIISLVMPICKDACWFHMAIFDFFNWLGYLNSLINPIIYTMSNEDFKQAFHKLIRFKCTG

[10] = target: T4, Alpha-1A adrenergic receptor (Bos taurus) (UniProt P18130)
T4 sequence (whole entry): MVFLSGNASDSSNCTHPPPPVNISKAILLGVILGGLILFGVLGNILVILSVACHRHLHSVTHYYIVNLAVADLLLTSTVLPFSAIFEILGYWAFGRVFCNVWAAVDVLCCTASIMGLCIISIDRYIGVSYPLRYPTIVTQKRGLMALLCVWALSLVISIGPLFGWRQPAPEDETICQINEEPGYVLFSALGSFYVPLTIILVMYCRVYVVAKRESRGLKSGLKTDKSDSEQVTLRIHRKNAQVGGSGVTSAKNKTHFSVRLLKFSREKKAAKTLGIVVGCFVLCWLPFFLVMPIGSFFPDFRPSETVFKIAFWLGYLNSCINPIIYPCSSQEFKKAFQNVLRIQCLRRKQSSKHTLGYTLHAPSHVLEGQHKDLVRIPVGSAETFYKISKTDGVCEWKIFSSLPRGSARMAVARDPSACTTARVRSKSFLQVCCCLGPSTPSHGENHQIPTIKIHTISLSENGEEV

[11] = target: Serotonin 3 receptor (5HT3) (Mus musculus) (UniProt Q9JHJ5+P23979); conditions: Cortex
Serotonin 3 receptor (5HT3) (Mus musculus), sequence (P23979 whole entry, looked up): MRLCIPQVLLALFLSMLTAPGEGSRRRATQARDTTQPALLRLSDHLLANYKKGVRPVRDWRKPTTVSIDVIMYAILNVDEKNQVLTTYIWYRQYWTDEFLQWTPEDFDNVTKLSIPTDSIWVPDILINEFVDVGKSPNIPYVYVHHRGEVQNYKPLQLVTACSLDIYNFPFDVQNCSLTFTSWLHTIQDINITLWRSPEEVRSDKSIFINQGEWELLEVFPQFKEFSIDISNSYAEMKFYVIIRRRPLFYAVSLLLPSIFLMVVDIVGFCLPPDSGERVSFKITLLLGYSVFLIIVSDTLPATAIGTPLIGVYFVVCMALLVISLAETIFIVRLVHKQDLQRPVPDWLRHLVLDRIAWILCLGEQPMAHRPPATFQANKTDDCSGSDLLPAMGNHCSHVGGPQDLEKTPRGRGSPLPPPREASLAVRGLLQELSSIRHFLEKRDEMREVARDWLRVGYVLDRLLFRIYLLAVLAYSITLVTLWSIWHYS
Serotonin 3 receptor (5HT3) (Mus musculus), sequence (Q9JHJ5 whole entry, looked up): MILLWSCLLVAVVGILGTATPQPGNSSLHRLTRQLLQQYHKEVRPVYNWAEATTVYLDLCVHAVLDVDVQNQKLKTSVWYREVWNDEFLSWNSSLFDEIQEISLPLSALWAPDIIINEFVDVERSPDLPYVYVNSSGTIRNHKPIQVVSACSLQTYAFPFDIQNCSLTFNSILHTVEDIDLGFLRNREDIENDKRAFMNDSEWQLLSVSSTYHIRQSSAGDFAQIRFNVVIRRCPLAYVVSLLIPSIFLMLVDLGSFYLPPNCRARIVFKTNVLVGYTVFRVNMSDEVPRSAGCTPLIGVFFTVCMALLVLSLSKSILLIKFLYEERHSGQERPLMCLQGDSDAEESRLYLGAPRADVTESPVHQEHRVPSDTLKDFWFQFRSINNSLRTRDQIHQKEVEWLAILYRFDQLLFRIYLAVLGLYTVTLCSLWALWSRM

[12] = target: 5-hydroxytryptamine receptor 2A (Rattus norvegicus) (UniProt P14842); conditions: N1E-115
5-hydroxytryptamine receptor 2A (Rattus norvegicus), sequence (P14842 whole entry): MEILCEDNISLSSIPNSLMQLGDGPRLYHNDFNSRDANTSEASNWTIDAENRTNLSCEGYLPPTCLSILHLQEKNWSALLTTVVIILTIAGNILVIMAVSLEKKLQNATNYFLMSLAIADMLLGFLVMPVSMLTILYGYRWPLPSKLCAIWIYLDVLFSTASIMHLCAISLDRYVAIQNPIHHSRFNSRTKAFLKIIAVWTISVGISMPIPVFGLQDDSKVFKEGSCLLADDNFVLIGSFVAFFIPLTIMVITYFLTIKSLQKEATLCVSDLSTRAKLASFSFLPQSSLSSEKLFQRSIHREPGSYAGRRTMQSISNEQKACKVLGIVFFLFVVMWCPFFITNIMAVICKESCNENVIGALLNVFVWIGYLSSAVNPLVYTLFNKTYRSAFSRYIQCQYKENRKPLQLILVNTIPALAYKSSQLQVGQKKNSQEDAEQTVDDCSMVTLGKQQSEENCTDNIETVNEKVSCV

`CN1CC[C@@H]2CN3CCc4cccc(c43)[C@@H]2C1` (stereo in doubt; 8) [listing 1 of 2 here] showed an Inhibition [1] of 95.1 ng/mL, an Inhibition [2] of 38.5 ng/mL and an Inhibition [3] of 165.8 ng/mL.
Work on `CN1CC[C@@H]2CN3CCc4cccc(c43)[C@@H]2C1` (stereo in doubt; 8) [listing 2 of 2 here] yielded a pKD [4] of 6.5, a pKD [5] of 6.1 and a pKD [6] of 7.8. For the same compound, the pKD [7] was < 5, the pKD [8] was < 5 and the pKD [9] was 4.6. The pKD [10] was 5.6, the pKD [11] was 4.7 and the pKD [12] was 6.2.
For `CN1CC[C@@H]2CN3CCc4cccc(c43)[C@@H]2C1` (stereo in doubt; 9), the pKD [4] was 6, the pKD [5] was < 5 and the pKD [7] was < 5. The pKD [8] was < 5 and the pKD [10] was 6.
`Cc1nc2sccn2c(=O)c1CCN1CCC(=C(c2ccc(F)cc2)c2ccc(F)cc2)CC1` [RITANSERIN] was tested, and the Inhibition [1] was 95.4 ng/mL, the Inhibition [2] was 37.2 ng/mL and the Inhibition [3] was 204.3 ng/mL.
